# Data from ChEMBL document CHEMBL1649446, “Comparative antipneumococcal activities of sulopenem and other drugs” (2009).
# Experiments:
# Format in all cases: functional
# Streptococcus pneumoniae [1] = experiment: Antimicrobial activity against Streptococcus pneumoniae 1 by time-kill analysis
# Procedure, shortened: (§1)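 Time-kill in cation-adjusted Mueller-Hinton broth with 5% lysed horse blood; inocula 5 × 105 to 5 × 10^6 CFU/ml; drugs at MIC, 2× and 4× MIC; 35°C shaking water bath; viable counts at 0, 3, 6, 12 and 24 h. Bactericidal if ≥3 log10 CFU/ml (99.9%) reduction from original inoculum; 90% and 99% killing also scored.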
# Streptococcus pneumoniae [2] = experiment: Antimicrobial activity against Streptococcus pneumoniae isolate 3481 by agar dilution method
# Procedure, shortened: (§2)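 Agar dilution MIC on Mueller-Hinton agar with 5% sheep blood, inocula 10^4 CFU/spot; amoxicillin-clavulanate combined 1:2; S. pneumoniae ATCC 49619 quality control each run.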
# Streptococcus pneumoniae [3] = experiment: Antimicrobial activity against Streptococcus pneumoniae 5 by time-kill analysis; procedure, shortened: as §1
# Streptococcus pneumoniae [4] = experiment: Antimicrobial activity against Streptococcus pneumoniae isolate 3282 by agar dilution method
# Streptococcus pneumoniae [5] = experiment: Antimicrobial activity against Streptococcus pneumoniae 4 by time-kill analysis
# Procedure, shortened: (§3)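 Time-kill in cation-adjusted Mueller-Hinton broth with 5% lysed horse blood; inocula 5 × 105 to 5 × 10^6 CFU/ml; drugs at MIC, 2× and 4× MIC; 35°C shaking water bath; viable counts at 0, 3, 6, 12, 24 h. Bactericidal = ≥3 log10 CFU/ml (99.9%) drop from original inoculum; 90%/99%/99.9% killing scored per strain.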
# Streptococcus pneumoniae [6] = experiment: Antimicrobial activity against Streptococcus pneumoniae isolate 1055 by agar dilution method
# Streptococcus pneumoniae [7] = experiment: Antimicrobial activity against Streptococcus pneumoniae isolate 3346 by agar dilution method
# Streptococcus pneumoniae [8] = experiment: Antimicrobial activity against Streptococcus pneumoniae isolate 3275 by agar dilution method; procedure, shortened: as §2
# Streptococcus pneumoniae [9] = experiment: Antimicrobial activity against Streptococcus pneumoniae isolate 3374 by agar dilution method; procedure, shortened: as §2
# Streptococcus pneumoniae [10] = experiment: Antimicrobial activity against Streptococcus pneumoniae isolate 3681 by agar dilution method; procedure, shortened: as §2
# Streptococcus pneumoniae [11] = experiment: Antimicrobial activity against Streptococcus pneumoniae isolate 2617 by agar dilution method; procedure, shortened: as §2
# Streptococcus pneumoniae [12] = experiment: Antimicrobial activity against Streptococcus pneumoniae isolate 1146 by agar dilution method; procedure, shortened: as §2
# Streptococcus pneumoniae [13] = experiment: Antimicrobial activity against Streptococcus pneumoniae isolate 1424 by agar dilution method; procedure, shortened: as §2
# Streptococcus pneumoniae [14] = experiment: Antimicrobial activity against penicillin-intermediate Streptococcus pneumoniae by agar dilution method
# Streptococcus pneumoniae [15] = experiment: Antimicrobial activity against Streptococcus pneumoniae isolate 37 by agar dilution method; procedure, shortened: as §2
# Streptococcus pneumoniae [16] = experiment: Antimicrobial activity against Streptococcus pneumoniae isolate 1394 by agar dilution method
# Streptococcus pneumoniae [17] = experiment: Antimicrobial activity against penicillin-resistant Streptococcus pneumoniae by agar dilution method; procedure, shortened: as §2
# Streptococcus pneumoniae [18] = experiment: Antimicrobial activity against Streptococcus pneumoniae 7 by time-kill analysis; procedure, shortened: as §3
# Streptococcus pneumoniae [19] = experiment: Antimicrobial activity against Streptococcus pneumoniae isolate 1397 by agar dilution method; procedure, shortened: as §2
# Streptococcus pneumoniae [20] = experiment: Antimicrobial activity against Streptococcus pneumoniae isolate 3587 by agar dilution method
# Streptococcus pneumoniae [21] = experiment: Antimicrobial activity against Streptococcus pneumoniae 11 by time-kill analysis; procedure, shortened: as §3
# Streptococcus pneumoniae [22] = experiment: Antimicrobial activity against Streptococcus pneumoniae 12 by time-kill analysis; procedure, shortened: as §3
# Streptococcus pneumoniae [23] = experiment: Antimicrobial activity against Streptococcus pneumoniae isolate 1384 by agar dilution method; procedure, shortened: as §2
# Streptococcus pneumoniae [24] = experiment: Antimicrobial activity against Streptococcus pneumoniae isolate 2688 by agar dilution method; procedure, shortened: as §2
# Streptococcus pneumoniae [25] = experiment: Antimicrobial activity against Streptococcus pneumoniae isolate 24 by agar dilution method
# Streptococcus pneumoniae [26] = experiment: Antimicrobial activity against Streptococcus pneumoniae isolate 2686 by agar dilution method; procedure, shortened: as §2
# Streptococcus pneumoniae [27] = experiment: Antimicrobial activity against Streptococcus pneumoniae isolate 3263 by agar dilution method
# Streptococcus pneumoniae [28] = experiment: Antimicrobial activity against Streptococcus pneumoniae isolate 2880 by agar dilution method; procedure, shortened: as §2
# Streptococcus pneumoniae [29] = experiment: Antimicrobial activity against Streptococcus pneumoniae isolate 2874 by agar dilution method; procedure, shortened: as §2
# Streptococcus pneumoniae [30] = experiment: Antimicrobial activity against Streptococcus pneumoniae 19A by agar dilution method; procedure, shortened: as §2
# Streptococcus pneumoniae [31] = experiment: Antimicrobial activity against Streptococcus pneumoniae isolate 1564 by agar dilution method
# Streptococcus pneumoniae [32] = experiment: Antimicrobial activity against Streptococcus pneumoniae isolate 3412 by agar dilution method; procedure, shortened: as §2
# Streptococcus pneumoniae [33] = experiment: Antimicrobial activity against Streptococcus pneumoniae 6 by time-kill analysis; procedure, shortened: as §3
# Streptococcus pneumoniae [34] = experiment: Antimicrobial activity against Streptococcus pneumoniae isolate 4755 by agar dilution method; procedure, shortened: as §2
# Streptococcus pneumoniae [35] = experiment: Antimicrobial activity against Streptococcus pneumoniae 8 by time-kill analysis; procedure, shortened: as §3
# Streptococcus pneumoniae [36] = experiment: Antimicrobial activity against Streptococcus pneumoniae isolate 3260 by agar dilution method
# Streptococcus pneumoniae [37] = experiment: Antimicrobial activity against Streptococcus pneumoniae isolate 3455 by agar dilution method
# Streptococcus pneumoniae [38] = experiment: Antimicrobial activity against Streptococcus pneumoniae 10 by time-kill analysis; procedure, shortened: as §3
# Streptococcus pneumoniae [39] = experiment: Antimicrobial activity against Streptococcus pneumoniae 9 by time-kill analysis; procedure, shortened: as §1
# Streptococcus pneumoniae [40] = experiment: Antimicrobial activity against Streptococcus pneumoniae isolate 4747 by agar dilution method; procedure, shortened: as §2
# Streptococcus pneumoniae [41] = experiment: Antimicrobial activity against Streptococcus pneumoniae isolate 33 by agar dilution method; procedure, shortened: as §2
# Streptococcus pneumoniae [42] = experiment: Antimicrobial activity against Streptococcus pneumoniae isolate 1147 by agar dilution method; procedure, shortened: as §2
# Streptococcus pneumoniae [43] = experiment: Antimicrobial activity against Streptococcus pneumoniae 2 by time-kill analysis; procedure, shortened: as §3
# Streptococcus pneumoniae [44] = experiment: Antimicrobial activity against Streptococcus pneumoniae isolate 3791 by agar dilution method; procedure, shortened: as §2
# Streptococcus pneumoniae [45] = experiment: Antimicrobial activity against penicillin-susceptible Streptococcus pneumoniae by agar dilution method
# Streptococcus pneumoniae [46] = experiment: Antimicrobial activity against Streptococcus pneumoniae 3 by time-kill analysis; procedure, shortened: as §3
# Streptococcus pneumoniae [47] = experiment: Antimicrobial activity against Streptococcus pneumoniae isolate 3458 by agar dilution method
compound,measurement,setting,value
COc1c(N2CCNC(C)C2)c(F)cc2c(=O)c(C(=O)O)cn(C3CC3)c12 (stereo unspecified) [GATIFLOXACIN],MIC,Streptococcus pneumoniae [1],4 µg/mL
same,MIC,Streptococcus pneumoniae [2],0.25 µg/mL
same,MIC,Streptococcus pneumoniae [3],0.5 µg/mL
same,MIC,Streptococcus pneumoniae [4],0.125 µg/mL
same,MIC,Streptococcus pneumoniae [5],4 µg/mL
same,MIC,Streptococcus pneumoniae [6],16 µg/mL
same,MIC,Streptococcus pneumoniae [7],0.125 µg/mL
same,MIC,Streptococcus pneumoniae [8],0.25 µg/mL
same,MIC,Streptococcus pneumoniae [9],0.25 µg/mL
same,MIC,Streptococcus pneumoniae [10],0.5 µg/mL
same,MIC,Streptococcus pneumoniae [11],0.5 µg/mL
same,MIC,Streptococcus pneumoniae [12],2 µg/mL
same,MIC,Streptococcus pneumoniae [13],0.25 µg/mL
same,MIC50,Streptococcus pneumoniae [14],0.25 µg/mL
same,MIC90,Streptococcus pneumoniae [14],0.5 µg/mL
same,MIC,Streptococcus pneumoniae [15],0.5 µg/mL
same,MIC,Streptococcus pneumoniae [16],0.5 µg/mL
same,MIC50,Streptococcus pneumoniae [17],0.5 µg/mL
same,MIC90,Streptococcus pneumoniae [17],1 µg/mL
same,MIC,Streptococcus pneumoniae [18],0.5 µg/mL
same,MIC,Streptococcus pneumoniae [19],0.5 µg/mL
same,MIC,Streptococcus pneumoniae [20],0.25 µg/mL
same,MIC,Streptococcus pneumoniae [21],0.5 µg/mL
same,MIC,Streptococcus pneumoniae [22],0.25 µg/mL
same,MIC,Streptococcus pneumoniae [23],0.5 µg/mL
same,MIC,Streptococcus pneumoniae [24],0.5 µg/mL
same,MIC,Streptococcus pneumoniae [25],0.5 µg/mL
same,MIC,Streptococcus pneumoniae [26],0.25 µg/mL
same,MIC,Streptococcus pneumoniae [27],0.25 µg/mL
same,MIC,Streptococcus pneumoniae [28],0.25 µg/mL
same,MIC,Streptococcus pneumoniae [29],0.5 µg/mL
same,MIC50,Streptococcus pneumoniae [30],0.5 µg/mL
same,MIC90,Streptococcus pneumoniae [30],0.5 µg/mL
same,MIC,Streptococcus pneumoniae [31],0.5 µg/mL
same,MIC,Streptococcus pneumoniae [32],0.25 µg/mL
same,MIC,Streptococcus pneumoniae [33],0.25 µg/mL
same,MIC,Streptococcus pneumoniae [34],0.25 µg/mL
same,MIC,Streptococcus pneumoniae [35],0.25 µg/mL
same,MIC,Streptococcus pneumoniae [36],0.125 µg/mL
same,MIC,Streptococcus pneumoniae [37],0.5 µg/mL
same,MIC,Streptococcus pneumoniae [38],0.25 µg/mL
same,MIC,Streptococcus pneumoniae [39],0.5 µg/mL
same,MIC,Streptococcus pneumoniae [40],0.125 µg/mL
same,MIC,Streptococcus pneumoniae [41],0.5 µg/mL
same,MIC,Streptococcus pneumoniae [42],4 µg/mL
same,MIC,Streptococcus pneumoniae [43],0.25 µg/mL
same,MIC,Streptococcus pneumoniae [44],0.5 µg/mL
same,MIC50,Streptococcus pneumoniae [45],0.5 µg/mL
same,MIC90,Streptococcus pneumoniae [45],4 µg/mL
same,MIC,Streptococcus pneumoniae [46],0.25 µg/mL
same,MIC,Streptococcus pneumoniae [47],0.5 µg/mL
